The source of these data is publication PMC7383777 (Pediatric Diabetes, 2020).

Where two headings read alike, the source gives them in different places.

The format of this series is in vivo, human. The conditions noted are these: for Glucose intervention needed, subjects: between 2 and 6 hours postdose. The essentials:
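Randomized crossover: single s.c. pen dose of test or comparator insulin (100 U/mL) at two visits 3–22 days apart. Subjects were hospitalised 12 h and fasted to 6 h. AEs were treatment-emergent if onset was ≤7 days postdose. Hypoglycaemia followed ADA/ISPAD definitions, confirmed by meter PG <56 mg/dL and counted up to the next insulin or 16 h. Glucose was given below 56 mg/dL or at investigator discretion.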

Where [1] appears, read: across the three age groups, 0.2 U/kg s.c. single dose.

Consider insulin aspart [IAsp], for which the Safety and tolerability entry under setting [1] is “safe and well tolerated”. Under setting [1], the “Serious AEs” value was “No serious AEs were observed”. Under setting [1], the Severe hypoglycemic episodes entry was “No severe hypoglycemic episodes were reported”. Moreover, the “Confirmed hypoglycemic episodes (PG below 56 mg/dL), number” value (adults, N = 15, 0.2 U/kg s.c. single dose) is on record as “three”. The “Glucose intervention needed, subjects” value is given as “three” (adults), “seven” (all age groups) and “three” (children).
